This note sets out measurements from ChEMBL document CHEMBL1208685, “Synthesis, antiproliferative activity and inhibition of tubulin polymerization by anthracenone-based oxime derivatives” (Eur J Med Chem, 2010).

One test has as its system K562. Put plainly: Cell growth inhibition of human K562 cells after 48 hrs. The test is classed as functional, cell-based. The settings on record: K562, 48 h. Put shortly:
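K562 human chronic myelogenous leukemia cells cultured in Quantum 263 medium with streptomycin and penicillin G at 37 °C, 5% CO2. Seeded at 2 × 10⁵ cells/mL, exposed 48 h to compounds in DMSO/methanol 1:1 (vehicle 0.5%). Cells counted in Neubauer chamber and expressed as % of untreated control. Triplicate wells, three experiments. IC50 by nonlinear regression.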

In a further test the target is Tubulin (Sus scrofa). Description: Inhibition of tubulin polymerization using porcine brain microtubule protein.

The term IC50 denotes the point on the concentration scale where inhibition reaches its midpoint. Read a low IC50 as higher potency. For the molecule `COc1cc(CON=C2c3ccccc3C(=O)c3ccccc32)cc(OC)c1OC`, the IC50 with K562 was greater than 12 µM.
For the molecule `O=C1c2cccc(Cl)c2/C(=N\O)c2cccc(Cl)c21`, in the test with K562, half-maximal inhibition (IC50) required 1.6 µM.
Still for that read-out and setting: the same measure for `O=C1c2ccccc2C(=NO)c2ccccc21`: 3 µM.
As to `COc1ccc(CON=C2c3ccccc3C(=O)c3ccccc32)cc1`, the figures for the half-inhibitory concentration (IC50) with K562 and against Tubulin (Sus scrofa) were 0.37 µM and 1.05 µM, respectively.
For `COc1ccc(C(=O)ON=C2c3ccccc3C(=O)c3ccccc32)cc1`, in that order: 3 µM and greater than 10 µM.
`O=C1c2ccccc2C(=NOCc2ccccc2)c2ccccc21` returned an IC50 with K562 of 7 µM.
In turn, `O=C1c2ccccc2C(=NOCc2ccc(Cl)cc2)c2ccccc21` registered an IC50 in the test with K562 of 10 µM.
For the molecule `COc1ccc(CON=C2c3cccc(OC)c3C(=O)c3c(OC)cccc32)cc1O`, the IC50 was 2.4 µM in the test on K562 and greater than 10 µM at Tubulin (Sus scrofa).
As for `COc1cc(C(=O)ON=C2c3ccccc3C(=O)c3ccccc32)cc(OC)c1OC`, the IC50 in the test with K562 is greater than 12 µM.
On to `COc1ccc(C(=O)ON=C2c3cccc(Cl)c3C(=O)c3c(Cl)cccc32)cc1`, for which, in the test with K562, the IC50 is greater than 12 µM.
Regarding `COc1cc(CO/N=C2\c3cccc(Cl)c3C(=O)c3cccc(Cl)c32)cc(OC)c1OC`, the IC50 with K562 was greater than 14 µM.
With `COc1ccc(C(=O)O/N=C2\c3cccc(Cl)c3C(=O)c3cccc(Cl)c32)cc1`, the half-maximal inhibitory concentration (IC50) in the test on K562 is 12 µM; against Tubulin (Sus scrofa) it was greater than 10 µM.
Consider `COc1ccc(C(=O)ON=C2c3ccccc3C(=O)c3ccccc32)cc1O`, for which the IC50 in the test on K562 worked out at 2 µM.
As for `COc1ccc(S(=O)(=O)ON=C2c3ccccc3C(=O)c3ccccc32)cc1`, the figures for the IC50 in the test on K562 and on Tubulin (Sus scrofa) were 3 µM and greater than 10 µM, respectively.
For `O=C1c2c(Cl)cccc2C(=NO)c2cccc(Cl)c21`, the concentration for half-maximal inhibition (IC50) in the test with K562 is greater than 9 µM.
As for `COc1cc(C(=O)ON=C2c3ccccc3C(=O)c3ccccc32)ccc1O`, in the test with K562, the IC50 is 3 µM.
On the same count and under the same terms, the same measure for `COc1ccc(S(=O)(=O)O/N=C2\c3cccc(Cl)c3C(=O)c3cccc(Cl)c32)cc1`: greater than 12 µM; for `COc1cccc2c1C(=O)c1c(OC)cccc1C2=NO`: 0.9 µM.
The same measure, in the same setting: in the case of `O=C1c2ccccc2C(=NOCc2ccc([N+](=O)[O-])cc2)c2ccccc21` it was greater than 11 µM.
In the case of `COc1ccc(CON=C2c3ccccc3C(=O)c3ccccc32)cc1O`, the IC50 with K562 is 0.11 µM; against Tubulin (Sus scrofa), 1.43 µM.
As for `O=C1c2cccc(Cl)c2/C(=N/O)c2cccc(Cl)c21`, the midpoint of inhibition in the test with K562, the IC50, lay at 1.6 µM.
As to `COc1cc(C(=O)O/N=C2\c3cccc(Cl)c3C(=O)c3cccc(Cl)c32)cc(OC)c1OC`, in the test on K562, the concentration for half-maximal inhibition (IC50) is greater than 14 µM.
Regarding `COc1ccc(CO/N=C2\c3cccc(Cl)c3C(=O)c3cccc(Cl)c32)cc1`, the values for the IC50 in the test on K562 and on Tubulin (Sus scrofa) were greater than 12 µM and greater than 10 µM, respectively.
As to `COc1ccc(CON=C2c3cccc(Cl)c3C(=O)c3c(Cl)cccc32)cc1`, the IC50 with K562 was greater than 12 µM.
As for `COc1ccc(CON=C2c3cccc(OC)c3C(=O)c3c(OC)cccc32)cc1`, the values for the IC50 in the test with K562 and on Tubulin (Sus scrofa) were 3.4 µM and greater than 10 µM, respectively.
